# SENP8 block-1: human SENP8 protease inhibitors, primary screen, biochemical, fluorescence, Nedd8 protein substrate, uHTS. Sentrin-specific protease 8 (Homo sapiens), Q96LD8. recombinant SENP8. inhibition, % at 20 µM. 360,000 tested, 0.64% active; in the data active means inhibition mostly above about 40%, no sharp cut-off; inactive means mostly below about 27%
# Target sequence (Q96LD8 whole entry, looked up): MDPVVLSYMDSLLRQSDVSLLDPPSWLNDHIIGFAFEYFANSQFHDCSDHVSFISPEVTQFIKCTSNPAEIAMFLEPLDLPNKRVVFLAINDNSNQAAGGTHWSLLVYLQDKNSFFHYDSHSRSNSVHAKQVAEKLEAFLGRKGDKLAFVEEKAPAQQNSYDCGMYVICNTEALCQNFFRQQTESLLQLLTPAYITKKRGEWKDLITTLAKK
# HSP90 inh: HSP90 inhibitors, primary screen, cell lysate, luminescence | inhibition, % at 5.6 µM | Rabbit reticulocyte lysate, luciferase refolding luminescence, 3 h | Heat shock protein HSP 90 (rabbit reticulocyte lysate; luciferase refolding) | AID 1789, 2009 | 290,000 tested, 0.91% active;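 active means inhibition above the screen-wide mean plus 3 SD, computed separately per campaign, cut at about 16% in these data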;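 further: 0% = DMSO wells and 100% = 60 µM geldanamycin wells; inhibitors lower the luminescence because luciferase stays unfolded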
# SENP7 inh: SENP7 protease inhibitors, primary screen, biochemical, luminescence, uHTS; Sentrin-specific protease 7 (Homo sapiens), Q9BQF6; recombinant SENP7, Z-RLRGG-aminoluciferin luminescence, 40 min; inhibition, % at 5 µM; 330,000 tested, 1.5% active; AID 434973, 2010;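 active means inhibition above about 50% at the single test dose, limit read from the data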;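 further: plate controls were DMSO with enzyme for no effect and no enzyme buffer wells for full effect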
# SENP6 inh: SENP6 protease inhibitors, primary screen, biochemical, luminescence, uHTS. Recombinant SENP6 catalytic domain, aminoluciferin luminescence. 330,000 tested, 1.8% active. inhibition, % at 10 µM. Sentrin-specific protease 6 (Homo sapiens), Q9GZR1;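 active means inhibition above about 50% at the single tested dose, limit read from the data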;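 further: plate controls were DMSO wells with enzyme for no effect and DMSO wells lacking enzyme for full effect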
# SENP1 inh: human SENP1 catalytic domain inhibitors, primary screen, biochemical, FRET, uHTS | Sentrin-specific protease 1 (Homo sapiens), Q9P0U3 | recombinant SENP1 catalytic domain, CyPet-SUMO1-YPet FRET cleavage | inhibition, % at 10 µM | 360,000 tested, 0.21% active | AID 624204, 2012;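 active means inhibition at least 30% at 10 µM, raw YFP signal under a set limit, fluorescence ratio 0.5 to 1.5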;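 further: 0% = enzyme with DMSO and 100% = no enzyme wells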
# Target sequence (Q9P0U3 419-644 limits assumed): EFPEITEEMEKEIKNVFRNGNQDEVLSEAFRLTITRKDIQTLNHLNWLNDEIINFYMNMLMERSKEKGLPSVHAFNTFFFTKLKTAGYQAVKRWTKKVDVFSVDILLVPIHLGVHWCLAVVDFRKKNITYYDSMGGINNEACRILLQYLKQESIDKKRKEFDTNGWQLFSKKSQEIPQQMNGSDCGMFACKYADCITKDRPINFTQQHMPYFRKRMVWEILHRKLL
#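 system = hSENP1 catalytic domain, recombinant | reagent = SFCypet-SUMO1-SFYpet substrate at 25 nM | doses = one dose per compound, 10 µM, 0.5% DMSO | incubation = enzyme reaction for 50 min at room temperature, dark | measured by = FRET, CFP and YFP emission | controls = no-enzyme low, enzyme-DMSO high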
# SENP8 block-2: SENP8 protease inhibitors, primary screen, biochemical, luminescence; Sentrin-specific protease 8 (Homo sapiens), Q96LD8; purified SENP8, Z-RLRGG-aminoluciferin cleavage; inhibition, % at 10 µM; 330,000 tested, 1.2% active; AID 2540, 2010; in the data active means inhibition above about 50%
# SENP1 conf: human SENP1 catalytic domain inhibitors, confirmation, biochemical, FRET endpoint, single concentration; shares compounds with SENP1 inh; recombinant SENP1, CyPet-SUMO1-YPet FRET cleavage; inhibition, % at 10 µM; 520 tested, 34% active; AID 651678, 2012; in the data active means inhibition mostly above about 35%, no sharp cut-off; inactive means mostly below about 32%;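 further: 0% = enzyme with DMSO and 100% = no enzyme control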
# SENP1 kin conf: human SENP1 catalytic domain inhibitors, confirmation, biochemical, kinetic FRET, single concentration | AID 651690, 2012 | 520 tested, 26% active | recombinant SENP1, CyPet-SUMO1-YPet FRET kinetic cleavage | inhibition, % at 10 µM | shares compounds with SENP1 inh; in the data active means inhibition mostly above about 32%, no sharp cut-off; inactive means mostly below about 29%;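 further: 0% = DMSO with enzyme and 100% = no enzyme substrate only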
# The depositor's hits bear a star; nt = no result given. This is a sample that favours compounds with a hit; in the whole collection about 2.9% have one here.
SMILES,SENP8 block-1,HSP90 inh,SENP7 inh,SENP6 inh,SENP1 inh,SENP8 block-2,SENP1 conf,SENP1 kin conf
COc1ccc2sc(/C=C/c3ccccc3O)[n+](C)c2c1,20,0,nt,nt,39*,nt,58*,40*
O=C(NC(=S)NNC(=O)c1ccccc1O)c1ccco1,3,6,nt,nt,1,nt,nt,nt
COc1cc(/C=C2/SC(=S)N(CC(=O)O)C2=O)ccc1OC(=O)c1ccco1,29,1,-1,-15,32*,-5,84*,65*
Cc1ccc(C(=O)CCC(=O)OCC(=O)Nc2ccccc2SCC#N)cc1,-4,nt,16,0,46*,6,15,15
Cc1ccc(-n2nc3c(c2NC(=O)c2ccc4c(c2)OCO4)CS(=O)C3)c(C)c1 (stereo not drawn),10,nt,-4,-8,2,-4,nt,nt
C/C(=N\NC(=O)c1ccccc1F)c1ccc2c(c1)Nc1ccccc1S2,26,4,1,-9,35*,-10,60*,39*
NC(=O)C[n+]1cccc2ccccc21,-61,-2,17,-22,39*,-6,9,9
N=c1oc2ccc([N+](=O)[O-])cc2cc1C(=O)NCc1ccccc1,23,-1,-12,3,57*,-10,60*,34
COc1ccc(Cl)cc1NC(=O)COC(=O)C1COc2ccccc2O1 (stereo not drawn),15,nt,-4,-12,3,-7,nt,nt
COc1cc([N+](=O)[O-])cc(/C=N/NC(=O)c2ccc(NC(=O)c3ccc(C)cc3)cc2)c1O,16,0,-3,3,-28,1,nt,nt
Cc1ccc2n(n1)c(=O)c(Cc1ccccc1)c([O-])[n+]2-c1ccccc1,-4,4,8,1,35*,0,53*,35*
CCN1C(=O)c2cccc3c(NC(=O)c4cccc(N5C(=O)CCC5=O)c4)ccc1c23,13,4,2,-6,58*,0,44*,28
Cc1ccc(SCC(=O)NNC(=O)CNC(=O)c2ccccc2F)cc1,34,nt,-8,-15,4,-9,nt,nt
N#CC1=C(N2CCCCC2)c2cc3c(n2C1=O)CCCC3,20,3,2,-6,51*,1,23,11
Cc1ccc(NC(=O)c2ccc(NCc3ccco3)c([N+](=O)[O-])c2)cc1Cl,22,3,-3,-5,37*,-7,24,17
COc1ccc(/C=N/N2C(=O)CSC2=S)cc1Br,16,nt,3,2,40*,-17,46*,31*
O=C1c2ccccc2C(=O)C1c1ccc(O)cc1,-363,0,-7,46,-35,-1,nt,nt
Cc1cc2c(C)nc(N/N=C/c3ccc([N+](=O)[O-])cc3)nc2o1,11,8,nt,nt,36*,nt,32,19
Cc1onc(-c2c(F)cccc2Cl)c1C(=O)Nc1cccc(S(=O)(=O)N2CCOCC2)c1,10,nt,3,4,2,7,nt,nt
COc1ccc(CNC(=O)C2CC(=O)N(C3CCCC3)C2)cc1 (stereo not drawn),8,-2,11,-13,2,-9,nt,nt
Nc1ccc2c(c1)-c1ccc(F)cc1C2=O,22,nt,nt,nt,82*,nt,49*,27
CN(C)C(=O)CSc1ccc(S(=O)(=O)N2CCCC2)cn1,12,nt,2,5,39*,21,44*,42*
Nc1ccc(Cc2nc3c(ccc4ccccc43)[nH]2)cc1,-36,-5,1,-9,-3,-6,nt,nt
Cn1c(=O)c2[nH]c(-c3ccccc3Cl)c(O)c2n(C)c1=O,-1,-6,-2,-10,32*,-3,11,16
O=[N+]([O-])c1nn(-c2ccc3c(c2)OCCO3)n(O)c1=NCCCO,21,4,4,4,-1,1,nt,nt
SMILES,SENP8 block-1,HSP90 inh,SENP7 inh,SENP6 inh,SENP1 inh,SENP8 block-2,SENP1 conf,SENP1 kin conf
COc1ccc(-c2ccc3c(c2)S(=O)(=O)c2cccc(C(=O)NCCOc4ccccc4)c2C3=O)cc1OC,-10,nt,-1,-8,59*,1,68*,49*
Cc1ccc(NC(=O)c2cc(-c3ccc(C)c(C)c3O)n[nH]2)cc1C,14,-2,9,1,3,-11,nt,nt
C=C(C)CNC(=S)N/N=C/c1ccc([N+](=O)[O-])cc1,20,0,13,-16,-2,-1,nt,nt
COc1ccccc1Nc1nc(-c2sc(NC(=O)C(C)(C)C)nc2C)cs1,-30,2,4,6,-8,0,nt,nt
Cc1cccc(Nc2cc(=O)n(C)c(=O)n2C)c1,8,nt,nt,nt,0,nt,nt,nt
CC1=Nc2ccccc2N=C(N)C1c1ccccc1 (stereo not drawn),26,1,12,8,36*,-5,12,9
Cc1ccc(NC(=O)CCN2C(=O)NC3(CCCC3)C2=O)cc1S(=O)(=O)N1CCOCC1,10,nt,0,-4,1,1,nt,nt
COc1ccc(C2N=C(c3ccccc3)NO2)cc1OC (stereo not drawn),-9,-3,9,8,-3,19,nt,nt
CC(C)(C)S(=O)N1Cc2cc(=O)n(Cc3ccccc3)c(CCO)c2[C@H]1CCO (stereo partly drawn),-93,nt,nt,nt,-2,nt,nt,nt
O=C(NC(=S)Nc1ccccc1O)c1cncc(Br)c1,8,nt,4,-6,30*,-4,6,4

# High-throughput results (PubChem)
